Common to all, as to format: functional
Test [1] relates to Enterococcus faecalis. The test can be described thus: Antimicrobial activity against Enterococcus faecalis 10-6 after 18-24 hrs by two-fold serial dilution method. The essentials: (§1)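 Agar-medium twofold serial dilution against Gram-positive and Gram-negative strains; MIC taken as the lowest compound concentration giving complete inhibition of bacterial growth after incubation at 35 °C for 18-24 h.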

For test [2], the system named is Escherichia coli. The test can be described thus: Antimicrobial activity against extended spectrum beta-lactamases-producing Escherichia coli 10-2 after 18-24 hrs by two-fold serial dilution method. The essentials: as §1
Test [3] deals with Staphylococcus epidermidis. Put plainly: Ratio of levofloxacin MIC to compound MIC for extended spectrum beta-lactamases-producing methicillin-sensitive Staphylococcus epidermidis 10-13 after 18-24 hrs by two-fold serial dilution method. The essentials:
(§2)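 MICs were determined by the standard twofold serial dilution method on agar media against the test strains, with levofloxacin run as a reference. MIC is the lowest concentration giving complete inhibition of bacterial growth after 18–24 h incubation at 35 °C. The ratio is levofloxacin MIC divided by test-compound MIC.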

For a further test, the system named is Streptococcus pneumoniae. Put plainly: Antimicrobial activity against extended spectrum beta-lactamases-producing Streptococcus pneumoniae 10-4 after 18-24 hrs by two-fold serial dilution method. In outline: as §1
In test [4] the test system is Escherichia coli. The test can be described thus: Antimicrobial activity against extended spectrum beta-lactamases-producing Escherichia coli 10-3 after 18-24 hrs by two-fold serial dilution method. In outline: as §1
The subject of test [5] is Staphylococcus epidermidis. Put plainly: Antimicrobial activity against extended spectrum beta-lactamases-producing methicillin-sensitive Staphylococcus epidermidis 10-11 after 18-24 hrs by two-fold serial dilution method. The essentials: as §1
Test [6] has as its system Staphylococcus aureus. The test can be described thus: Ratio of gemifloxacin MIC to compound MIC for extended spectrum beta-lactamases-producing methicillin-sensitive Staphylococcus aureus 10-14 after 18-24 hrs by two-fold serial dilution method.
Test [7] relates to Escherichia coli. Put plainly: Antimicrobial activity against Escherichia coli 10-1 after 18-24 hrs by two-fold serial dilution method. In outline:
as §1

In test [8] the test system is Escherichia coli. Put plainly: Antimicrobial activity against Escherichia coli 10-2 after 18-24 hrs by two-fold serial dilution method. The essentials:
as §1

For test [9], the system named is Staphylococcus aureus. The test can be described thus: Ratio of gemifloxacin MIC to compound MIC for extended spectrum beta-lactamases-producing methicillin-sensitive Staphylococcus aureus 10-13 after 18-24 hrs by two-fold serial dilution method.
For test [10], the system named is Staphylococcus aureus. Put plainly: Antimicrobial activity against extended spectrum beta-lactamases-producing methicillin-resistant Staphylococcus aureus 10-11 after 18-24 hrs by two-fold serial dilution method. In outline: (§3)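 Agar twofold serial dilution MIC against clinical isolates. MIC was taken as the lowest concentration giving complete inhibition of bacterial growth after incubation at 35 °C for 18-24 h.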

In test [11] the test system is Klebsiella pneumoniae. Put plainly: Antimicrobial activity against extended spectrum beta-lactamases-producing Klebsiella pneumoniae 10-3 after 18-24 hrs by two-fold serial dilution method. In outline:
as §1

In test [12] the test system is Staphylococcus aureus. Put plainly: Ratio of levofloxacin MIC to compound MIC for extended spectrum beta-lactamases-producing methicillin-sensitive Staphylococcus aureus 10-14 after 18-24 hrs by two-fold serial dilution method. In outline:
as §2

The subject of test [13] is Staphylococcus aureus. Put plainly: Ratio of gemifloxacin MIC to compound MIC for Staphylococcus aureus ATCC […] after 18-24 hrs by two-fold serial dilution method.
Test [14] has as its system Enterococcus faecalis. Put plainly: Ratio of levofloxacin MIC to compound MIC for Enterococcus faecalis 10-7 after 18-24 hrs by two-fold serial dilution method.
Test [15] has as its system Enterococcus faecalis. The test can be described thus: Antimicrobial activity against Enterococcus faecalis 10-7 after 18-24 hrs by two-fold serial dilution method. The essentials: as §1
In test [16] the test system is Enterococcus faecalis. The test can be described thus: Antimicrobial activity against Enterococcus faecalis 10-5 after 18-24 hrs by two-fold serial dilution method. In outline: as §1
Test [17] relates to Enterococcus faecalis. Put plainly: Ratio of gemifloxacin MIC to compound MIC for Enterococcus faecalis 10-5 after 18-24 hrs by two-fold serial dilution method.
Test [18] relates to Staphylococcus aureus. The test can be described thus: Ratio of levofloxacin MIC to compound MIC for extended spectrum beta-lactamases-producing methicillin-sensitive Staphylococcus aureus 10-13 after 18-24 hrs by two-fold serial dilution method. The essentials: as §2
Test [19] relates to Enterococcus faecalis. The test can be described thus: Ratio of levofloxacin MIC to compound MIC for Enterococcus faecalis 10-6 after 18-24 hrs by two-fold serial dilution method.
For test [20], the system named is Klebsiella pneumoniae. Put plainly: Antimicrobial activity against extended spectrum beta-lactamases-producing Klebsiella pneumoniae 10-2 after 18-24 hrs by two-fold serial dilution method. The essentials: as §1
Test [21] relates to Staphylococcus aureus. Put plainly: Antimicrobial activity against extended spectrum beta-lactamases-producing methicillin-resistant Staphylococcus aureus 10-15 after 18-24 hrs by two-fold serial dilution method. The essentials: as §3

The structures appear in SMILES notation. Where only a bound is given, the exact number is not on record here.

As to `COc1ccc(OC)c(CO/N=C2\CN(c3nc4c(cc3F)c(=O)c(C(=O)O)cn4C3CC3)CC2CN)c1.CS(=O)(=O)O` (racemic), the MIC against Enterococcus faecalis [1] is 4 µg/mL; against Escherichia coli [2], above 128 µg/mL; in the test with Streptococcus pneumoniae, 0.015 µg/mL; in the test on Escherichia coli [4], above 128 µg/mL; in [5], 0.25 µg/mL; against Escherichia coli [7], above 128 µg/mL. Further, the MIC against Escherichia coli [8] was above 128 µg/mL; against Staphylococcus aureus [10], 1 µg/mL; in the test on Klebsiella pneumoniae [11], above 128 µg/mL; against Enterococcus faecalis [15], 0.25 µg/mL; against Enterococcus faecalis [16], 0.25 µg/mL; against Klebsiella pneumoniae [20], above 128 µg/mL. For the same compound, in the test on Staphylococcus aureus [21], the MIC amounted to 0.125 µg/mL. For the same compound, the Ratio in test [3] turned out to be 8; with Staphylococcus aureus [6], 2; in the test on Staphylococcus aureus [9] it was 2; in the test on Staphylococcus aureus [12], 8; with Staphylococcus aureus [13] it was 2; with Enterococcus faecalis [14], 8. Further, the Ratio with Enterococcus faecalis [17] is on record as 2; in the test on Staphylococcus aureus [18], 8; in the test on Enterococcus faecalis [19], 8.
